Molecular target: Adenosine receptor A2a (Homo sapiens, UniProt P29274)
Experiment: Displacement of [3H]ZM241385 from human AA2AR expressed in HEK293T cells after 2 hrs by liquid scintillation counter
Outline: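 Membranes of HEK293T cells stably expressing AA2AR (40 µg protein) incubated with 1.7 nM (final) [3H]ZM241385 in 50 mM Tris·HCl pH 7.4, 2 h at 25 °C with shaking. Nonspecific binding defined with 100 µM CGS21680. Filtered over GF/B, washed three times with ice-cold buffer. Compounds giving ≥50% inhibition at 10 µM went to concentration-response curves. pKi values, n=3 in duplicate.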

Adenosine receptor A2a, sequence (P29274 whole entry): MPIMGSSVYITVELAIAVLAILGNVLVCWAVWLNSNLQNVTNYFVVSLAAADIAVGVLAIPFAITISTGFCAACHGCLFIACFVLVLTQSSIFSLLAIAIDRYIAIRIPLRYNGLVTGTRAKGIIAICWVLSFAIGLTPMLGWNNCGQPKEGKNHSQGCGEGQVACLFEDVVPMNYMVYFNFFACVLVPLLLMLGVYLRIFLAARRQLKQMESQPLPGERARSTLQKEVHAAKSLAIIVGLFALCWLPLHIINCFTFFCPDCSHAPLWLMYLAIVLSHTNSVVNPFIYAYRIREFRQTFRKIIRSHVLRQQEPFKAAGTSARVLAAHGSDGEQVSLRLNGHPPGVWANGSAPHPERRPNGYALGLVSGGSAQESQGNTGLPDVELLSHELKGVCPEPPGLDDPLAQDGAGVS

Ki [µM]	SMILES
5.01	COc1cc(CN=Nc2ncnc3sc4c(c23)CCCC4)ccc1O
5.01	N#CC(N=Nc1ccc(S(N)(=O)=O)cc1)c1nc2ccccc2[nH]1 (configuration not stated)
